# KDM4C inh = inhibitors of human demethylase GASC-1 KDM4C. 96,000 compounds, 0.15% hits. inhibition, % at 12.5 µM. GST-KDM4C 2-372, H3K9me3 peptide, LANCE TR-FRET;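 active = mean replicate inhibition above about 25%, with at least 55% of replicates also reaching it, limit read from the data, passing the limit was not always enough; inconclusive = only one of those two conditions met; inactive = neither condition met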
#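 System – N-terminal GST-fused human GASC-1 (KDM4C) fragment, residues 2-372 · Input – enzyme final amount 10 nM · Technique – LANCE TR-FRET, Eu antibody, ULight-streptavidin, EDTA, ex 340 nm, em 618/671 nm · Medium – HEPES buffer, pH 7.5, plus ascorbate · Incubation – enzyme reaction 30 min, then detection 60 min, both room temperature · Reagent – H3K9me3 peptide with Fe(II)/2OG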
# Pf Dd2 growth = blocks growth of Plasmodium falciparum Dd2 parasites; P. falciparum Dd2 growth, SYBR Green, 72 h; hits give low values; activity change, % at 10 µM; 94,000 compounds, 2.3% hits; AID 1159554; in the data active = activity change below about -80%; inconclusive = no clear call, values can overlap the other calls
# IDH1 mut inh = inhibitors of human IDH1 R132H; IDH1 R132H reductase, diaphorase/resazurin fluorescence, 60 min; inhibition, % at 10 µM; 70,000 compounds, 0.18% hits; in the data active = inhibition above about 34%; inconclusive = no clear call, values can overlap the other calls; inactive = below about 11%;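 also: 0% = DMSO and 100% = no enzyme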
# Target sequence (O75874 whole entry R132H): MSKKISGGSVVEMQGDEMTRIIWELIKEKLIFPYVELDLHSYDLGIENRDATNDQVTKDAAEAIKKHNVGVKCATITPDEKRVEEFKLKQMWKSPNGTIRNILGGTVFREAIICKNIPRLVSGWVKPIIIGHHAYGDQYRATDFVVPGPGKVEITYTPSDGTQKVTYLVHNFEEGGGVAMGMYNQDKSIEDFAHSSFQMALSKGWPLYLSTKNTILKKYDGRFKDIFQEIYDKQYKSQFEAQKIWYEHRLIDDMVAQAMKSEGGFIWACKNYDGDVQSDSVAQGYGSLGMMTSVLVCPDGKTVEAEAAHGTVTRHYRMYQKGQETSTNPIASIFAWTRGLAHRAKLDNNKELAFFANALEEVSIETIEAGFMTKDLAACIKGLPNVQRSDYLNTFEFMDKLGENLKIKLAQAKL
# T cruzi growth-1 = T. cruzi proliferation inhibition. inhibition, % at 8.34 µM. 77,000 compounds, 5.9% hits. T. cruzi beta-gal in NIH3T3, GalScreen luminescence, 90 h;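 active = mean inhibition above about 93%, with at least 55% of replicates each passing it, limit read from the data, passing the limit was not always enough; inconclusive = only one of those two conditions holds; inactive = neither condition holds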
# T cruzi growth-2 = blocks T. cruzi growth in NIH3T3 host cells; AID 651739; T. cruzi beta-gal in NIH3T3, GalScreen luminescence, 90 h; 5,600 compounds, 72% hits; inhibition, % at 8.35 µM; shares compounds with T cruzi growth-1;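 active = mean replicate inhibition above about 95% and at least 55% of replicates individually reaching it, limit read from the data; inconclusive = only one of the two criteria is met; inactive = neither criterion is met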
# T cruzi growth-3 = inhibitors of T. cruzi proliferation; shares compounds with T cruzi growth-1; T. cruzi beta-gal in NIH3T3, GalScreen luminescence, 90 h; inhibition, % at 2.09 µM; 5,600 compounds, 21% hits; AID 651740;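 active = mean inhibition above about 95%, with at least 55% of replicates also reaching it, limit read from the data; inconclusive = meets just one of the two conditions; inactive = meets neither condition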;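 also: plate controls were neutral control median for no effect and positive control median for full effect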
# NIH3T3 tox = NIH/3T3 (mouse) viability loss | shares compounds with T cruzi growth-1 | NIH/3T3 viability, CellTiter-Glo ATP luminescence, 90 h | cytotoxicity (signal decrease), % at 8.35 µM | 5,600 compounds, 14% hits;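 active = mean signal decrease across replicates above about 35% based on untreated-well scatter, with enough replicates individually passing, limit read from the data; inconclusive = no rule stated though some were filed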;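 also: 0% = median of neutral control wells and 100% = median of positive control wells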
# 3T3 cytotox 2 = kills mouse NIH/3T3 fibroblasts; NIH/3T3 viability, CellTiter-Glo ATP luminescence, 90 h; inhibition, % at 24.9 µM; AID 651744; 5,600 compounds, 56% hits; shares compounds with T cruzi growth-1;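 active = mean loss of cell viability signal at or above a set limit, and enough replicates individually reaching it; inconclusive = meets only the mean limit or only the replicate share; inactive = meets neither condition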;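 also: 0% = median of neutral control wells and 100% = median of positive control wells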
# Numbers without * were called inactive; ? = inconclusive; . = no result given. Sampled rows, rich in hits. Any-hit rate of the full collection: about 5.9%.
SMILES,KDM4C inh,Pf Dd2 growth,IDH1 mut inh,T cruzi growth-1,T cruzi growth-2,T cruzi growth-3,NIH3T3 tox,3T3 cytotox 2
CC(C)C(=O)Nc1ccc2c(c1)C(=O)N(C)[C@@H]1CC[C@@H](CC(=O)NCc3ccc(F)cc3)O[C@H]1CO2,0,-13,.,42,.,.,.,.
CNC[C@H]1OCCCC[C@H](C)Oc2ccc(NS(C)(=O)=O)cc2C(=O)N([C@@H](C)CO)C[C@@H]1C,-2,2,5,101*,-26,-5,-15,-25
C[C@@H]1CCCCO[C@H](CN(C)C(=O)CCC(F)(F)F)[C@H](C)CN([C@H](C)CO)C(=O)c2cc(NS(=O)(=O)c3ccc(Cl)cc3)ccc2O1,-1,-65,0,101*,100*,61,18,-4
C[C@@H]1CN([C@@H](C)CO)C(=O)Cc2cc(NC(=O)Cc3ccccc3)ccc2O[C@@H]1CN(C)Cc1ccc(C(=O)Nc2ccccc2N)cc1,-1,-81*,.,102*,106*,80,31,39*
COc1ccc(-c2ccc([C@@H]3[C@H](CO)N4CCCCN(C(=O)NC(C)C)C[C@@H]34)cc2)cc1,1,-17,.,109*,108*,67,10,45*
CCCNC(=O)N1[C@@H](CO)[C@H](c2ccccc2)[C@@H]1CNC(=O)c1ccccc1,-2,-1,.,?,23,-15,0,-4
C[C@H](CO)N1C[C@H](C)[C@H](CN(C)CC2CC2)Oc2c(NC(=O)Nc3ccc(C(F)(F)F)cc3)cccc2C1=O,1,-53,1,118*,101*,100*,-16,29
CCCN(C)C[C@H]1Oc2ncc(C#Cc3ccccc3OC)cc2C(=O)N([C@@H](C)CO)C[C@H]1C,-2,78,-1,.,.,.,.,.
CCn1c(SCC(=O)Nc2cc(Cl)c(Cl)cc2Cl)nnc1-c1cccc(C)c1,.,.,0,.,.,.,.,.
COc1ccc(S(=O)(=O)N(C)C[C@@H]2OCCCC[C@@H](C)Oc3ccc(NC(=O)Nc4ccccc4)cc3C(=O)N([C@@H](C)CO)C[C@H]2C)cc1,-1,-74,-1,?,111*,67,-3,5
CO[C@@H]1CN(C)C(=O)c2cc(NS(=O)(=O)c3cn(C)cn3)ccc2OC[C@H](C)N(CC2CC2)C[C@H]1C,-1,20,0,-90,.,.,.,.
CN1c2ccc(-c3ccc(F)cc3)cc2[C@H]2[C@H](CCN2C(=O)Cc2cccnc2)[C@H]1CO,3,20,.,?,92,55,-16,10
CCCC#Cc1ccc2c(c1)O[C@@H](CN(C)S(C)(=O)=O)[C@@H](C)CN([C@@H](C)CO)S2(=O)=O,-1,-1,-2,101*,?,?,32,58*
CC(=O)Nc1ccc2c(c1)C(=O)N(C)[C@H]1CC[C@H](CC(=O)NCc3ccc(F)cc3)O[C@@H]1CO2,1,1,.,11,.,.,.,.
C[C@@H]1CN([C@H](C)CO)S(=O)(=O)c2ccc(-c3cncnc3)cc2O[C@@H]1CN(C)Cc1ccncc1,4,7,21,17,.,.,.,.
C[C@H](CO)N1C[C@H](C)[C@H](CN(C)Cc2ccc(Oc3ccccc3)cc2)Oc2c(NC(=O)c3nc4ccccc4s3)cccc2C1=O,-3,-78,0,87,.,.,.,.
C[C@@H]1CN([C@H](C)CO)C(=O)Cc2cc(NC(=O)Nc3cccc4ccccc34)ccc2O[C@H]1CN(C)Cc1ccc2c(c1)OCO2,0,8,2,?,107*,53,22,22
O=C(Nc1ccccc1F)N1CCCCN2[C@H](CO)[C@H](c3ccc(C#Cc4ccccc4)cc3)[C@H]2C1,-2,-69,.,42,.,.,.,.
C[C@H]1CN([C@@H](C)CO)S(=O)(=O)c2ccc(C#CC3CC3)cc2O[C@@H]1CN(C)C(=O)C1CCCCC1,1,-36,.,111*,106*,92,11,45*
C[C@@H]1CN([C@H](C)CO)C(=O)CCCn2cc(nn2)CO[C@H]1CN(C)S(=O)(=O)c1cccs1,0,12,0,-5,.,.,.,.
CN1C(=O)c2cc(NC(=O)c3ccc(F)c(F)c3)ccc2OC[C@@H]2O[C@H](CC(=O)N3CCCCC3)CC[C@H]21,2,-40,.,35,.,.,.,.
C[C@H]1CN([C@@H](C)CO)C(=O)c2cc(/C=C/c3ccccc3)cnc2O[C@H]1CN(C)S(=O)(=O)c1ccccc1,-3,-45,-1,94,.,.,.,.
CO[C@@H](CN(C)C(=O)c1ccc2c(c1)OCO2)[C@H](C)CN([C@@H](C)CO)S(=O)(=O)c1ccc(C)cc1,1,-4,-1,-1,.,.,.,.
COC(=O)[C@@H]1[C@@H](CO)[C@@H]2Cn3c(ccc(-c4ccccc4OC)c3=O)[C@@H]2N1CC1CCCCC1,3,-48,.,.,.,.,.,.
COc1ccc(S(=O)(=O)Nc2cccc3c2O[C@@H](CN(C)Cc2ccc(Cl)c(Cl)c2)[C@H](C)CN([C@@H](C)CO)C3=O)cc1,0,-39,1,102*,110*,1,14,18
SMILES,KDM4C inh,Pf Dd2 growth,IDH1 mut inh,T cruzi growth-1,T cruzi growth-2,T cruzi growth-3,NIH3T3 tox,3T3 cytotox 2
OC[C@@H]1[C@H](c2ccc(C#CC3(O)CCCC3)cc2)[C@@H]2CN(Cc3cncnc3)CCCCN12,-2,-14,.,?,98*,46,1,-2
C[C@@H]1CN([C@H](C)CO)C(=O)c2cc(C#CCN(C)C)cnc2O[C@@H]1CN(C)Cc1ccc(C(=O)O)cc1,7,-1,1,105*,-7,3,-20,-5
CC=Cc1ccc2n(c1=O)C[C@@H]1[C@@H](CO)[C@H](C(=O)NC3Cc4ccccc4C3)[C@H]2N1C(C)=O (mixture of isomers),-1,.,.,-31,.,.,.,.
C[C@@H]1CN([C@H](C)CO)C(=O)c2cc(NC(=O)Nc3ccc(C(F)(F)F)cc3)ccc2O[C@@H](C)CCCCO[C@H]1CN(C)C(=O)C1CCCCC1,0,-45,.,122*,102*,117*,16,47*
C[C@@H]1CN([C@H](C)CO)C(=O)c2cccc(NC(=O)C3CCOCC3)c2O[C@H]1CN(C)C(=O)Nc1cccc2ccccc12,0,10,.,103*,82,-30,12,?
O=C(CN1CCOCC1)NCC[C@H]1CC[C@H](NC(=O)Nc2ccccc2)[C@@H](CO)O1,4,1,0,34,.,.,.,.
C[C@H](CO)N1C[C@H](C)[C@@H](CN(C)Cc2ccc(-c3ccccc3)cc2)Oc2ccc(NC(=O)c3ccncc3)cc2CC1=O,0,-79,-5,125*,112*,82,19,106*
C[C@@H]1CN([C@H](C)CO)C(=O)c2cc(NC(=O)Nc3cccc4ccccc34)ccc2O[C@@H]1CN(C)Cc1ccc(Oc2ccccc2)cc1,2,-4,0,117*,101*,48,41*,?
C[C@@H]1CCCCO[C@@H](CN(C)C(=O)Nc2ccc3c(c2)OCO3)[C@H](C)CN([C@H](C)CO)C(=O)c2cc(NC(=O)Nc3ccc(C(F)(F)F)cc3)ccc2O1,0,-43,0,87,.,.,.,.

# Compound activity as filed in PubChem.
